We go through 15 compounds from the M2OR odorant receptor database.
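Also: active if original authors judged signal statistically different from baseline.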

For one assay, the target named is T1, OR11H4 (Homo sapiens) (UniProt Q8NGC9).
T1 sequence (whole entry): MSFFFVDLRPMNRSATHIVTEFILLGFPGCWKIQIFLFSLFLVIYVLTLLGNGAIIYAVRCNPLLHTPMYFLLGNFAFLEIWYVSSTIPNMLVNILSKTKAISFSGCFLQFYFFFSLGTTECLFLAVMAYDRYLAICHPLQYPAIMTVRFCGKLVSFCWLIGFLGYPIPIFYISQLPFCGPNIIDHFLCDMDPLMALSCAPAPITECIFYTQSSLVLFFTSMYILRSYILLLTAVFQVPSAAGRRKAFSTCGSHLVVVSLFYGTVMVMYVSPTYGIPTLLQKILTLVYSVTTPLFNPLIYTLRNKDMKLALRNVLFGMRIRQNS
The settings on record: stereoisomer not certain. The essentials:
(§1)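 Transient luciferase assays in mammalian cell lines were common, though methods varied by source. The values come from published papers and their supplementary material, with extra details from the original authors when needed. Responsive refers to a measured signal the original authors judged statistically different from baseline, and non-responsive (inactive) to the remainder.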
For `CC1=NC(C)C(C)S1` (configuration not stated), the “odorant receptor agonist call” value is “inactive”.

Consider `CCCCCC(=O)C(C)C(C)=O` (configuration not stated), for which the “odorant receptor agonist call” value was “inactive”.

On to `Cc1cnc(C)c(C)n1`, for which the “odorant receptor agonist call” value was “inactive”.

`CCC(S)C(C)CO` (configuration not stated): the “odorant receptor agonist call” value was “inactive”.

Regarding `CC1CCCCCCCCCCCCC(=O)C1` (configuration not stated), the “odorant receptor agonist call” value was “inactive”.

Consider `CC1=C(O)C(=O)C(C)O1` (configuration not stated), for which the “odorant receptor agonist call” value was “inactive”.

As for `CC1=C(O)C(=O)OC1C` (configuration not stated), the “odorant receptor agonist call” value was “inactive”.

Take `CCCC(S)CCOC(C)=O` (configuration not stated): the “odorant receptor agonist call” value was “inactive”.

On to `CC(CO)CS` (configuration not stated), for which the “odorant receptor agonist call” value is “inactive”.

Turning to `CC(=O)c1c(C)c([N+](=O)[O-])c(C(C)(C)C)c([N+](=O)[O-])c1C`, the “odorant receptor agonist call” value was “inactive”.

`CCCCCC(S)C(C)CO` (configuration not stated): the “odorant receptor agonist call” value was “inactive”.

With `CCC1OC(C)=C(O)C1=O` (configuration not stated), the “odorant receptor agonist call” value is “inactive”.

Consider `CCCCCCC=CCCC=O`, for which the “odorant receptor agonist call” value is “inactive”.

With `CCC1OC(=O)C(O)=C1C` (configuration not stated), the “odorant receptor agonist call” value was “inactive”.

As for `CCCCC(S)C(C)CO` (configuration not stated), the “odorant receptor agonist call” value is “inactive”.

The target of a further assay is T2, OR11H6 (Homo sapiens) (UniProt Q8NGC7).
T2 sequence (whole entry): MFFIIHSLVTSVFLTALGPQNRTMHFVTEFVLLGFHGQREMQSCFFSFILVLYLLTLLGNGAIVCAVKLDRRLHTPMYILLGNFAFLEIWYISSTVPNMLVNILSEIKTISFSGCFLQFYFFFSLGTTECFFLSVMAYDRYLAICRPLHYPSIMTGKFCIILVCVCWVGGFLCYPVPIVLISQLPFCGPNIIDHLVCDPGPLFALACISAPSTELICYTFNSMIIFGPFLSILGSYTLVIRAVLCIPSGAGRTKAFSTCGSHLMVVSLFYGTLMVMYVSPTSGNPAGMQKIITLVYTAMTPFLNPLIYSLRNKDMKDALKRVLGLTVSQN
The settings on record: stereoisomer not certain. The essentials: as §1
For `CC1=NC(C)C(C)S1` (configuration not stated), the “odorant receptor agonist call” value was “inactive”.

As for `CCCCCC(=O)C(C)C(C)=O` (configuration not stated), the “odorant receptor agonist call” value was “inactive”.

`Cc1cnc(C)c(C)n1`: the “odorant receptor agonist call” value was “inactive”.

Consider `CCC(S)C(C)CO` (configuration not stated), for which the “odorant receptor agonist call” value is “inactive”.

As for `CC1CCCCCCCCCCCCC(=O)C1` (configuration not stated), the “odorant receptor agonist call” value was “inactive”.

With `CC1=C(O)C(=O)C(C)O1` (configuration not stated), the “odorant receptor agonist call” value was “inactive”.

For `CC1=C(O)C(=O)OC1C` (configuration not stated), the “odorant receptor agonist call” value was “inactive”.

For the compound `CCCC(S)CCOC(C)=O` (configuration not stated), the “odorant receptor agonist call” value was “inactive”.

In the case of `CC(CO)CS` (configuration not stated), the “odorant receptor agonist call” value is “inactive”.

`CC(=O)c1c(C)c([N+](=O)[O-])c(C(C)(C)C)c([N+](=O)[O-])c1C`: the “odorant receptor agonist call” value was “inactive”.

With `CCCCCC(S)C(C)CO` (configuration not stated), the “odorant receptor agonist call” value is “inactive”.

Turning to `CCC1OC(C)=C(O)C1=O` (configuration not stated), the “odorant receptor agonist call” value is “inactive”.

With `CCCCCCC=CCCC=O`, the “odorant receptor agonist call” value was “inactive”.

Turning to `CCC1OC(=O)C(O)=C1C` (configuration not stated), the “odorant receptor agonist call” value was “inactive”.

For the compound `CCCCC(S)C(C)CO` (configuration not stated), the “odorant receptor agonist call” value was “inactive”.

A further assay has as its target T3, OR11L1 (Homo sapiens) (UniProt Q8NGX0).
T3 sequence (whole entry): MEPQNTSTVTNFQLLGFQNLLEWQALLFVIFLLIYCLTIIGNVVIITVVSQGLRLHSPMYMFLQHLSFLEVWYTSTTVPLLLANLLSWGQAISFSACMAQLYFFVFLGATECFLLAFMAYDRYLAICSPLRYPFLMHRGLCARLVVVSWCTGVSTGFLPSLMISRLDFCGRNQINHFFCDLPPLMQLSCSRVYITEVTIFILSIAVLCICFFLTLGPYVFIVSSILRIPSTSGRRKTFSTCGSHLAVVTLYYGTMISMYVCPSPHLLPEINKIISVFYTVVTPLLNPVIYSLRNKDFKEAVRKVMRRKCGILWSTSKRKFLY
The note with it: stereoisomer not certain. The essentials: as §1
For `CC1=NC(C)C(C)S1` (configuration not stated), the “odorant receptor agonist call” value was “inactive”.

For the compound `CCCCCC(=O)C(C)C(C)=O` (configuration not stated), the “odorant receptor agonist call” value is “inactive”.

Regarding `Cc1cnc(C)c(C)n1`, the “odorant receptor agonist call” value was “inactive”.

`CCC(S)C(C)CO` (configuration not stated): the “odorant receptor agonist call” value was “inactive”.

With `CC1CCCCCCCCCCCCC(=O)C1` (configuration not stated), the “odorant receptor agonist call” value is “inactive”.

For the compound `CC1=C(O)C(=O)C(C)O1` (configuration not stated), the “odorant receptor agonist call” value was “inactive”.

Take `CC1=C(O)C(=O)OC1C` (configuration not stated): the “odorant receptor agonist call” value was “inactive”.

For `CCCC(S)CCOC(C)=O` (configuration not stated), the “odorant receptor agonist call” value was “inactive”.

Regarding `CC(CO)CS` (configuration not stated), the “odorant receptor agonist call” value is “inactive”.

In the case of `CC(=O)c1c(C)c([N+](=O)[O-])c(C(C)(C)C)c([N+](=O)[O-])c1C`, the “odorant receptor agonist call” value was “inactive”.

With `CCCCCC(S)C(C)CO` (configuration not stated), the “odorant receptor agonist call” value was “inactive”.

With `CCC1OC(C)=C(O)C1=O` (configuration not stated), the “odorant receptor agonist call” value is “inactive”.

As to `CCCCCCC=CCCC=O`, the “odorant receptor agonist call” value is “inactive”.

With `CCC1OC(=O)C(O)=C1C` (configuration not stated), the “odorant receptor agonist call” value is “inactive”.

Consider `CCCCC(S)C(C)CO` (configuration not stated), for which the “odorant receptor agonist call” value was “inactive”.

The target of the next assay is T4, OR12D2 (Homo sapiens) (UniProt P58182).
T4 sequence (whole entry): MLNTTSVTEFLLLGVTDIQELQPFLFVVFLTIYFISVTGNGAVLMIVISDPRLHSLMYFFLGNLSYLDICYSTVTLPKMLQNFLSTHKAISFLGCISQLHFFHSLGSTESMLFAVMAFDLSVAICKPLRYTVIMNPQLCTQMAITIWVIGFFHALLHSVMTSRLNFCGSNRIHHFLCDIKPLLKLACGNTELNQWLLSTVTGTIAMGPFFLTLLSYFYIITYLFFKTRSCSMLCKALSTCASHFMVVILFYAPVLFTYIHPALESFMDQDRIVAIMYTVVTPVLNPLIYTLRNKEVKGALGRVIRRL
The settings on record: stereoisomer not certain. A digest of the protocol:
as §1
Regarding `CC1=NC(C)C(C)S1` (configuration not stated), the “odorant receptor agonist call” value was “inactive”.

`CCCCCC(=O)C(C)C(C)=O` (configuration not stated): the “odorant receptor agonist call” value was “inactive”.

Turning to `Cc1cnc(C)c(C)n1`, the “odorant receptor agonist call” value was “inactive”.

As to `CCC(S)C(C)CO` (configuration not stated), the “odorant receptor agonist call” value was “inactive”.

On to `CC1CCCCCCCCCCCCC(=O)C1` (configuration not stated), for which the “odorant receptor agonist call” value is “inactive”.

In the case of `CC1=C(O)C(=O)C(C)O1` (configuration not stated), the “odorant receptor agonist call” value was “inactive”.

For `CC1=C(O)C(=O)OC1C` (configuration not stated), the “odorant receptor agonist call” value was “inactive”.
